This passage reports yeast fitness results from the RNAGym collection of RNA variant scans (doi:10.1126/science.aae0568).

This sample holds only a part of the variants without activity. Some results are limits rather than exact numbers.

The chains are these.
B1: tRNA (parent)
chain: GUUCCGUUGGCGUAAUGGUAACGCGUCUCCCUCCUAAGGAGAAGACUGCGGGUUCGAGUCCCGUACGGAACG

Variants of B1 are the subject of the series. Description: yeast fitness relative to wild type (ratio to wild type); higher = fitter; tRNA-Arg(CCU), competitive growth, 37 C, YPD. The method, boiled down: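 Amplicons of the tRNA-Arg(CCU) gene were sequenced, 100-nucleotide paired-end, from the start population and from each end population of a pooled yeast competition. The competition, in six parallel replicates, lasted 24 hours in YPD at 37°C. Fitness relative to wild type was calculated from changes in genotype frequencies. Genotypes had to have ≥ 100 starting reads, and estimates < 0.5 were set to 0.5.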
Consider C4G G44C U47A, for which the yeast fitness stood at 0.592. For C22G A42G U59A G68C, the yeast fitness is no more than 0.5. Under A43C C60G G67A stands no more than 0.5; under A21U C24A A37U G48C, 0.534; under C5U C34U C49G G52C C55U C62G, no more than 0.5. For the variant C11G A45G, the yeast fitness was determined as 0.636. Under A14U G48U stands 0.567; under U2C A14G A57C A69U, no more than 0.5; under U19A A42G A65C A69C A70G, no more than 0.5. Under U2G A14U U28A stands no more than 0.5. Take U3C A37C C62G: the yeast fitness amounted to 0.548. Under C5U C11A G44C stands no more than 0.5; under A21C U47A, 0.85; under A20U C27U U64C, 0.954.

In the case of G50A A69U, the yeast fitness was 1.

Turning to U2C A15U C46A, the yeast fitness was no more than 0.5. As for U26C C29G G68C, the yeast fitness stood at 0.558. Under A42U A45C stands 1.17; under U35C G41A, 0.882. Consider U28G C29A, for which the yeast fitness is no more than 0.5.

For U16A U28C A69C, the yeast fitness came out at 0.758. Under A14C U19C A43C G44C G48A U59A C62U U64A stands no more than 0.5.

For the variant U3A A20C U32A C62U G63A, the yeast fitness turned out to be 0.572.

Consider G23C G68C, for which the yeast fitness was 0.697. With A21G C27A C34G G38A G63C the figure was no more than 0.5; with G12A A37G U59C, no more than 0.5; with C22G G23C G39A A45C C49U C61U G68A, no more than 0.5. As for G6C U26C U64A, the yeast fitness is no more than 0.5. Regarding C11U A14C C22U A43C, the yeast fitness was no more than 0.5. On to G12A A15G U54G, for which the yeast fitness is no more than 0.5. As for C46U C55U C61G, the yeast fitness is no more than 0.5. Under U8C C27U A36C G39C G48C G63U A70U stands no more than 0.5; under C5G A40C U59A, no more than 0.5. Regarding C5G U7A C22U C30A C49G C62G, the yeast fitness is no more than 0.5.

Consider C46A G58U, for which the yeast fitness was determined as 0.907. With G9C U13C C30G C61U, the yeast fitness is no more than 0.5. With C5U C61A C66A the figure was no more than 0.5; with A37G C60A, 0.661; with G10A U16A A57U, 0.558.

Take G9C A14G C62U G63C A70C: the yeast fitness was no more than 0.5. Turning to G9A G10A, the yeast fitness is 0.577. In the case of C5G G10A G52A A70G, the yeast fitness is 0.564. On to U8A G18C C24A U26A U32C, for which the yeast fitness was no more than 0.5. As to C5G U53A, the yeast fitness amounted to 0.658.

For the variant G50C G52C, the yeast fitness was 0.562. Take A20G U59G A69C: the yeast fitness was 0.526. For the variant G17A G50C C60A, the yeast fitness was no more than 0.5. Under C49G G56C A70U stands 0.55; under U8A G51C, 0.534; under C24G A45C C49A G52A, no more than 0.5.

U28C C33U A37G G41A G52C: the yeast fitness was no more than 0.5. Under C33G U54C stands 0.519; under C11U A14U C27U A36U A43G C46U, 0.632. With A14U A15G C34G C61U the figure was no more than 0.5.

C33A C55G A69C: the yeast fitness is no more than 0.5.

With C30G U53G G63A, the yeast fitness is no more than 0.5. Under G25U stands 0.937. Under A21C C33U A36G G39A G44A C55G U59C stands no more than 0.5.

Consider U2A U16A C31G, for which the yeast fitness came to 0.875. Under A20G U32C U47A stands 0.626; under C11U A20G C24G, 0.506. Under C4U U47C stands 1.06; under C22U A37U G52C C61G C66A, no more than 0.5. Regarding A42G C62G, the yeast fitness came to 0.848. C5U U26A C66U: the yeast fitness worked out at 0.792. Turning to U2A U16C, the yeast fitness stood at 0.88. For the variant U8A U13C, the yeast fitness was determined as 0.747. Regarding A14G A15C G67U, the yeast fitness was found to be 0.62. On to A20C G56A C61U, for which the yeast fitness was determined as 0.571. A42G G67C A70C: the yeast fitness was no more than 0.5. With G6C A15U A42G A65G the figure was no more than 0.5; with A20C C22U A65G, 0.596; with C49U A57U G67C, no more than 0.5. Under A20G U26C A37C G68A stands no more than 0.5; under C27U C29U C49G A69G, no more than 0.5. Under U13C G18A stands 0.843; under U26A G38C U47G, no more than 0.5. On to A20C U32C, for which the yeast fitness turned out to be 0.985. For the variant C4U G12A A20G C22U C34U A37G, the yeast fitness is no more than 0.5.

Consider C11A C31G C34G C46G U59A G63A, for which the yeast fitness was no more than 0.5.

For U3A A20C U32A A65U, the yeast fitness is no more than 0.5. With C5U U7G C30A the figure was 0.93. With G6A G9C A21C C30U the figure was no more than 0.5; with U2A C49U A57U, no more than 0.5; with A14C A65G, 0.776. G17C A21U: the yeast fitness stood at 0.559.

As to C27A A43C U47C, the yeast fitness stood at 0.594. For G10A A14C C27G C46G A65G, the yeast fitness was no more than 0.5. C4A G48A A65C: the yeast fitness was 0.618.

Consider A15U U53A, for which the yeast fitness is 0.648. With G38C G58C the figure was 0.937.

With G9A C11A C30A A42C, the yeast fitness was determined as 0.531. With C11U A15G A69U, the yeast fitness was found to be 0.765. Under U19G C29U G39C A42U G67A stands 0.537; under G25C G39A G63C A70U, no more than 0.5; under G25A C31A G51C C55G A57U C66U, no more than 0.5.

In the case of U2A A42G A43G G50A, the yeast fitness is 0.541. For the variant U3C G50A C61U, the yeast fitness was found to be 0.671. As for U8A A15C G18C, the yeast fitness is 0.575. Under C4U C5A C33U C66U stands no more than 0.5. Under G9C U54C stands 0.704. With C27G U32C A42C G48C C55G C60U the figure was no more than 0.5; with U3C U7A A20G C31U A57C G67C, no more than 0.5.

C33U G39A G63A: the yeast fitness was no more than 0.5. Under U3C U13A A20C C30G C31A U54A C55U stands 0.521.

For the variant A15C C27U G58C, the yeast fitness is 0.599. Consider A14G C29U G41A G63A, for which the yeast fitness is no more than 0.5.

Regarding C11A G12C, the yeast fitness stood at 0.612. As for C5G U16A A57U, the yeast fitness is no more than 0.5. Take U13C C46U G48A: the yeast fitness turned out to be 0.732.

As to C31A G39A A43C U53A C66A, the yeast fitness was no more than 0.5. With G9U A14G G18A C46A C49G the figure was no more than 0.5; with A21C U32C A40G, 0.557; with C29U C34U, 0.716. Under A14G U47A stands 0.776; under C4U C24G A43G G63U U64A, no more than 0.5; under C11G A14G A37G G44A C60A C62U U64C G68A A69C, no more than 0.5. Under C4G C5G stands 0.697; under C4U G23C C29G C31G, no more than 0.5. As to G17C C55U A69U A70U, the yeast fitness was no more than 0.5. As for G18C A65U, the yeast fitness turned out to be 0.691.

Consider U7C G9A A14C C33G G50C C60G U64A, for which the yeast fitness was determined as 0.618. Consider C22G C24U C29U C33U A37C G52A C66U, for which the yeast fitness is no more than 0.5. As to C5U G51C U53C, the yeast fitness was no more than 0.5. With G17C C22U C29G G51C the figure was no more than 0.5. With C34G G48C U59C the figure was 0.712; with A40U C49U, 0.856; with U2C U8C, 0.965. Regarding C22U C29G C33U C61U A69C, the yeast fitness was no more than 0.5. Under G10U A15U C31G G50C U59C stands no more than 0.5; under A15G A36G G41A G52A, no more than 0.5; under C5G A43U A65C, 0.557. For the variant C22A C49G, the yeast fitness was 0.646. As for A21C C61G G68A, the yeast fitness is no more than 0.5. With C24U C34U, the yeast fitness came out at 0.688. As to C4G U7A U26A A40C A42G G58C, the yeast fitness is no more than 0.5. With C49A G50A C62U the figure was 0.637. With C30A A42G G50A C62U the figure was no more than 0.5. With G17C A42G C55U the figure was no more than 0.5; with C60G A70U, 0.624. As for C33A A36U A37G, the yeast fitness was no more than 0.5. Under U2A A45U C62G stands no more than 0.5; under U35G G52C G63A, 0.551; under G10C U32C C33A A45U, no more than 0.5.

For C11U A21G C29U C55G, the yeast fitness was no more than 0.5.

Regarding C34U U54C A70U, the yeast fitness is no more than 0.5.

For C22A C24A U26C, the yeast fitness came out at 0.559. Under C30G U47A C49G C61U G63C stands 0.541; under A21G C22U C55U, 0.567; under U8C U16A C33G G41C G56C G58A G63C A65U, no more than 0.5. With U16G U28C G51A C55G the figure was no more than 0.5; with C4G G9A G10C C29A U53C C62U, no more than 0.5; with C30A U32A G38A C55A A65C, no more than 0.5.

Turning to C30G C66G, the yeast fitness was 0.574.

On to U3A G9C G67C, for which the yeast fitness was no more than 0.5.
